This note sets out measurements from ChEMBL document CHEMBL4513216, “Probing the Open Global Health Chemical Diversity Library for Multistage-Active Starting Points for Next-Generation Antimalarials” (ACS Infect Dis, 2020).

This data set can be described thus: Toxicity liver stage against HepG2, at 10uM. It is filed as cell-based. Further details: test concentration 10 uM, cell line HepG2-A16-CD81EGFP. The settings on record: human, HepG2-A16-CD81EGFP cells; read-out: INHIBITION
An outline of the steps:
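Uninfected HepG2-A16-CD81EGFP cells, 3 × 10^3 per well, 1536-well, plated on prespotted compound at 10 μM final, parasite-free screening media added to match infected plates; puromycin 10 μM positive, DMSO 0.5% negative; run in parallel with 48 h PbLuc assay at 37 °C, 5% CO2; viability by CellTiter-Glo luminescence, normalized to controls.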
Take `CC[C@H](C)[C@H](N)C(=O)Nc1nc(-c2cnc(N(C)CCO)nc2)cs1`: the cytotoxicity at 10 µM was -9.27%.

In the case of `CN1CC2(CCCN(C(=O)Cc3cccc(O)c3)C2)OC1=O` (stereo unspecified), the cytotoxicity at 10 µM amounted to 4.61%.

Regarding `COCCn1/c(=N\C(=O)CN(C)S(C)(=O)=O)sc2cc(C)ccc21`, the cytotoxicity at 10 µM was -11.7%.

On to `CN1CCCC(C(=O)N2CCC(Oc3ccc(C#N)cn3)CC2)C1` (stereo unspecified), for which the cytotoxicity at 10 µM is -5.6%.

In the case of `Cc1nnsc1-c1nnc2sc(C(C)C)nn12`, the cytotoxicity at 10 µM was -9.74%.

On to `Cc1ccc(CN(C)C(=O)CNC(C)(C)c2noc(C(C)(C)C)n2)o1`, for which the cytotoxicity at 10 µM was determined as 2.43%.

For `CC(=O)c1ccc(C(=O)NCc2cccnc2N2CCCC(O)C2)s1` (stereo unspecified), the cytotoxicity at 10 µM is -0.147%.

As for `O=C1CC(c2ccncc2)C2(CCN(C(=O)c3ccnnc3)CC2)N1` (stereo unspecified), the cytotoxicity at 10 µM is -80.4%.

As for `CN(CCC1CCCCO1)c1nncc(-c2ccccc2)n1` (stereo unspecified), the cytotoxicity at 10 µM stood at 1.37%.

Regarding `CCC(Nc1ccc(CCN2CCCCC2)cc1)C(N)=O` (stereo unspecified), the cytotoxicity at 10 µM worked out at 4.47%.

Take `CNS(=O)(=O)c1cccc(S(=O)(=O)Nc2ncc(C)s2)c1`: the cytotoxicity at 10 µM is -4.79%.

Turning to `CC(=O)c1cc(C(=O)NC2(c3ccc(Br)cc3)CC2)n(C)c1`, the cytotoxicity at 10 µM came out at 5.78%.

With `CCCN1CCC(Cc2noc(-c3cccnc3OC)n2)CC1`, the cytotoxicity at 10 µM is -11.1%.

For the compound `CC1(C2CCN(CC(N)=O)CC2)CN(Cc2ccccc2)C(=O)CO1` (stereo unspecified), the cytotoxicity at 10 µM was -19.9%.

As for `Cc1cnccc1NCCn1ccnc1C1CCOC1` (stereo unspecified), the cytotoxicity at 10 µM came to 3.8%.

`CC(C)(CNc1cc(F)ccc1F)S(C)(=O)=O`: the cytotoxicity at 10 µM was -2.94%.

Turning to `CN(C)C(=O)CO[C@@H]1CC[C@H]2[C@H]1OCCN2c1ncccn1`, the cytotoxicity at 10 µM was -6.96%.

`Cc1nc(CSCCC(=O)NCc2cccnc2N(C)C)cs1`: the cytotoxicity at 10 µM was -9.19%.

On to `CCOC(=O)c1c(NC(=O)CN2CCN(C(C)=O)CC2)sc2c1CCC2`, for which the cytotoxicity at 10 µM is -5.33%.

Turning to `CCc1nc2n(n1)CC(NCc1nnc(C(C)C)o1)CC2` (stereo unspecified), the cytotoxicity at 10 µM is -15.7%.

In the case of `COc1cccc(CNC(Cc2cccs2)c2nc(C)c(C)s2)c1OC` (stereo unspecified), the cytotoxicity at 10 µM is -12.9%.

Take `CC1(C)CN(c2cc(C3CC3)ncn2)C[C@]1(C)O`: the cytotoxicity at 10 µM amounted to 1.4%.

As to `O=S(=O)(CCO)CCc1ccccc1Cl`, the cytotoxicity at 10 µM came to 7.21%.

Take `CCS(=O)(=O)N1CCc2cc(C(=O)N(C)C)c(NCC3CC3)nc2CC1`: the cytotoxicity at 10 µM was 0.0623%.

On to `CCn1c(CN(C)C)nnc1C1CCN(Cc2ccc(Cl)cc2F)CC1`, for which the cytotoxicity at 10 µM is -2.53%.

For the compound `CC(C)(C)N1CC(C(=O)NCc2nc(C3CCCCC3)no2)CC1=O` (stereo unspecified), the cytotoxicity at 10 µM amounted to 1.08%.

`O=C(CCn1cnnc1)N1CCCC(c2ncc[nH]2)C1` (stereo unspecified): the cytotoxicity at 10 µM is -9.01%.

Regarding `Cc1noc(C)c1C(=O)N1Cc2ncn(C)c2C(COCC(C)C)C1` (stereo unspecified), the cytotoxicity at 10 µM was -105%.

On to `Cc1cnc(CNC(=O)C[C@@H]2COC[C@H]3CN(C4CCC4)C[C@@H]23)cn1`, for which the cytotoxicity at 10 µM was -10.6%.

For `Cc1cc(C(=O)Nc2cnn(CC(F)(F)F)c2)nc(N(C)C)n1`, the cytotoxicity at 10 µM was -2.89%.

Consider `Cc1cc(C)n2nc(C(=O)N[C@H]3C[C@H]4CN(C)CCN4C3)cc2n1`, for which the cytotoxicity at 10 µM is -0.671%.

On to `O=C(NC1CCc2c(ccc(=O)n2CC2CC2)C1)c1ccsc1` (stereo unspecified), for which the cytotoxicity at 10 µM is -4.48%.

With `CCN(CC)C(=O)c1cccc(Cn2nc(C)cc2C)c1`, the cytotoxicity at 10 µM is -5.93%.

As to `CC(C)N1CCC(N2CCCC(C(=O)NCC3(O)CCCCC3)C2)CC1` (stereo unspecified), the cytotoxicity at 10 µM was found to be 2.59%.

As to `Cc1cc(C)c(NC(=O)Nc2cnn(CC(O)CN(C)C)c2)c(C)c1` (stereo unspecified), the cytotoxicity at 10 µM was found to be 12.5%.

`CC(C)(C)n1cc(C2=CCN(CCNC(=O)c3ccccc3)CC2)cn1`: the cytotoxicity at 10 µM is -0.262%.

Consider `CC(NC(=O)NCc1cscn1)c1ccc(N2CCOCC2)cc1` (stereo unspecified), for which the cytotoxicity at 10 µM was -0.736%.

For `COc1ccc(C)cc1CNCc1ccc(-n2nc(C)cc2C)nc1`, the cytotoxicity at 10 µM worked out at 0.813%.

With `CSCCC(=O)N1CCc2c(ncnc2N2CCOCC2)C1`, the cytotoxicity at 10 µM was -4.88%.

Consider `CC(C)NC(=O)N1CCC(c2nnc3ccc(C(=O)N(C)C)cn23)C1` (stereo unspecified), for which the cytotoxicity at 10 µM was found to be 8.79%.

In the case of `CS(=O)(=O)NCC1CCCN(C(=O)c2ccc(Cl)o2)C1` (stereo unspecified), the cytotoxicity at 10 µM was -10.2%.

For the compound `Cc1cc(C)c(CNC(=O)NCCNc2ncccn2)c(=O)[nH]1`, the cytotoxicity at 10 µM was -49.4%.

Turning to `Cc1ncc(CNC(=O)Cc2ccsc2)c(C2CCCN2C)n1` (stereo unspecified), the cytotoxicity at 10 µM is -1.25%.

`NC(=O)c1cnn2c(C3CCN(CCO)CC3)ccnc12`: the cytotoxicity at 10 µM worked out at 0.695%.

For the compound `CC(C)(C)c1n[nH]c(C2CN(C(=O)c3ccsc3)CCO2)n1` (stereo unspecified), the cytotoxicity at 10 µM is -12.3%.

On to `COc1ccc(Cl)cc1S(=O)(=O)N(C)CC(=O)Nc1ccon1`, for which the cytotoxicity at 10 µM is -3.75%.

Consider `NC1CCc2nc(-c3cccnc3)nc(Nc3ccc(F)cc3)c2C1` (stereo unspecified), for which the cytotoxicity at 10 µM is -10.5%.

Regarding `CCn1cc(-c2nccnc2C2CCCN(C(C)=O)C2)cn1` (stereo unspecified), the cytotoxicity at 10 µM was -6.03%.

Take `Cn1cccc1CN1CCc2c(nc(-c3ccccn3)[nH]c2=O)C1`: the cytotoxicity at 10 µM is -10%.

Regarding `c1ccc(OC[C@]23COC[C@H]2CN(C2CCOCC2)C3)nc1`, the cytotoxicity at 10 µM was -2.6%.

As to `Cc1ccc(-c2ncc(CNc3cnccc3CO)s2)o1`, the cytotoxicity at 10 µM was -10.9%.

For `O=C(c1ccoc1)N1CCC2(CC1)C(=O)Nc1ccccc12`, the cytotoxicity at 10 µM was -13.6%.

Regarding `COc1ccc(-c2nnc(C(C)N3CCOC(C)(C)C3)o2)cc1` (stereo unspecified), the cytotoxicity at 10 µM was 2.62%.

In the case of `Cc1cc(C(=O)Nc2ccn(CCCN3CCCC3)n2)c(C)o1`, the cytotoxicity at 10 µM is -7.12%.

Consider `CC(C)c1cc2c(O)nc(CSCC(=O)NCc3ccncc3)nc2s1`, for which the cytotoxicity at 10 µM is -6.18%.

Take `CNC(=O)[C@@]12CCCN(c3ncccn3)[C@@H]1CN(C)C2`: the cytotoxicity at 10 µM is 12.8%.

With `COc1nccnc1N1CCN(Cc2cccc(C)c2)C(=O)C1`, the cytotoxicity at 10 µM was -0.408%.

Regarding `CN(C)[C@@H]1CCN(C(=O)CC2CC2)[C@H]1Cc1cnn(C)c1`, the cytotoxicity at 10 µM was -67.3%.

`CN(C)C(=O)Cc1ccc(NCc2nccn2C)cc1`: the cytotoxicity at 10 µM was -8.73%.

For `CNC(=O)[C@@H](c1ccccc1)N1CCC[C@H]1C(=O)NC1CCCCC1`, the cytotoxicity at 10 µM turned out to be 2.35%.

`O=C(O)Cn1ccc(=O)c2cc(Cl)ccc21`: the cytotoxicity at 10 µM was -17.1%.

With `CN(C)S(=O)(=O)NCc1cccnc1Oc1ccc(F)c(F)c1`, the cytotoxicity at 10 µM was 3.05%.

Consider `COCCN1CCCC2(CCN(c3ccsc3)C2=O)C1` (stereo unspecified), for which the cytotoxicity at 10 µM was -79.6%.

Turning to `CN(C)C(=O)C1(C)CN(Cc2cn(C)c3ccc(F)cc23)CCO1` (stereo unspecified), the cytotoxicity at 10 µM was 4.57%.

For the compound `c1coc(-c2nc(CNC3CCC4(CCNCC4)CC3)no2)c1`, the cytotoxicity at 10 µM is -15.8%.

With `O=C(c1ncccn1)N1C[C@@H]2COC[C@]2(COc2cccnc2)C1`, the cytotoxicity at 10 µM was -91.5%.

In the case of `Cc1ncc2c(n1)CCN(Cc1nc(Cc3ccccc3)no1)C2`, the cytotoxicity at 10 µM was found to be 0.414%.

For `COCCN(Cc1ccc(F)cc1Cl)C(=O)c1ccncc1`, the cytotoxicity at 10 µM is -5.69%.

Turning to `CCc1ncnc2c1CCN(CC(=O)N(C)C)CC2`, the cytotoxicity at 10 µM was -106%.

For `CCCC1CCCN(Cc2csc(-c3ncccn3)n2)CC1` (stereo unspecified), the cytotoxicity at 10 µM turned out to be 13.6%.

Take `CCC1c2ccsc2CCN1C(=O)NCc1ccccn1` (stereo unspecified): the cytotoxicity at 10 µM is -4.51%.

Regarding `CCn1nc(C)c(CN(CCCOC)Cc2ccccn2)c1C`, the cytotoxicity at 10 µM was determined as 5.23%.

`CCN1CCCCC1C(=O)N1CCN(C(=O)OC)CC1` (stereo unspecified): the cytotoxicity at 10 µM was -4.81%.

In the case of `CC(C)C(=O)N1CCC2(CN(CC3CCCC3)C2)C1`, the cytotoxicity at 10 µM was 3.86%.

On to `COCCn1cnnc1C1CCCN(C(C)C)C1` (stereo unspecified), for which the cytotoxicity at 10 µM was -27.6%.

As for `CCCNC(=O)NC(=O)CNC(C)(C)c1ccc2c(c1)OCCO2`, the cytotoxicity at 10 µM was -14.7%.

`CN(C)C(=O)N[C@H]1CN(Cc2ccc3c(c2)OCO3)[C@@H]2CCCO[C@H]12`: the cytotoxicity at 10 µM came to 4.32%.

In the case of `CC(C)c1noc(OCC(=O)N2CCCCC2C)n1` (stereo unspecified), the cytotoxicity at 10 µM is 1.45%.

As for `Cc1cc(CN(CCCO)c2ccccc2)on1`, the cytotoxicity at 10 µM is -4.91%.

Regarding `CCOc1cc(C(=O)NS(=O)(=O)c2cccc(C#N)c2)ccc1OC`, the cytotoxicity at 10 µM was -6.69%.

`CC(C)NC(=O)CN1CCC2(CC1)OCCO2`: the cytotoxicity at 10 µM is -8.67%.

Regarding `Cc1cccc(CN2CCC3(CCCN(Cc4cnn(C)c4)C3)C2)n1` (stereo unspecified), the cytotoxicity at 10 µM was -113%.

In the case of `NC(=O)CSc1nccc(-c2ccc3c(c2)OCO3)n1`, the cytotoxicity at 10 µM is -7.38%.

For `CSCCC(NC(N)=O)C(=O)Nc1ccc(-n2cccn2)nc1` (stereo unspecified), the cytotoxicity at 10 µM was found to be 4.78%.

As to `Cc1nc(C(=O)N(C)[C@@H]2CCC[C@@H](Oc3ccccc3)[C@@H]2O)co1`, the cytotoxicity at 10 µM was -22.6%.

Turning to `O=C(Nc1ccncc1)NC1CCN(c2ccccc2Cl)C1=O` (stereo unspecified), the cytotoxicity at 10 µM was -43.6%.

For `Cc1ccc(CN2CCN(C(=O)C3CCC3)[C@@H]3CS(=O)(=O)C[C@@H]32)cc1C`, the cytotoxicity at 10 µM came out at 2.09%.

With `O=C(CC[C@@H]1CCCN2CCCC[C@H]12)N1CCC(c2nnc[nH]2)CC1`, the cytotoxicity at 10 µM is 2.61%.

Regarding `CC(C)CNC1(Cc2cc(-c3ccccc3)on2)COC1`, the cytotoxicity at 10 µM stood at 1.74%.

As for `O[C@H]1CN(Cc2c[nH]nc2-c2ccccc2)CC[C@@]12CCCO2`, the cytotoxicity at 10 µM stood at 10.3%.

In the case of `Cc1ccc(C(=O)N2CCCC(n3cccn3)C2)cc1S(C)(=O)=O` (stereo unspecified), the cytotoxicity at 10 µM is -4.63%.

As to `CN(Cc1cccc(OC(F)F)c1)Cc1nc2c(cnn2C)c(=O)[nH]1`, the cytotoxicity at 10 µM is -0.438%.

Take `CNC(=O)C(C)CN(C)C(=O)Nc1ccc(Cl)cc1-n1cccc1` (stereo unspecified): the cytotoxicity at 10 µM amounted to 16.9%.

Take `CCc1nnc(CN2CCCC(c3cc(C(F)(F)F)[nH]n3)C2)o1` (stereo unspecified): the cytotoxicity at 10 µM was 6.88%.

For the compound `NC(=O)C1CCN(Cn2nc(-c3ccc(F)cc3)oc2=O)C1` (stereo unspecified), the cytotoxicity at 10 µM is 14.6%.

For `CN1CC(=O)N(c2cccc(F)c2)CC12CCN(CC1CCOCC1)C2` (stereo unspecified), the cytotoxicity at 10 µM is 0.887%.
